The list is not random: actives were taken first. Their share in the collection is about 9.6%.
PMI activator = activators of human phosphomannose isomerase; purified human PMI, coupled resazurin fluorescence, 20 min; hits give high values; 1 = vehicle control, 0 substrate-free wells; activation factor at 20 µM; 190,000 tested, 0.005% active; AID 1214;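 active means activation factor of 2 or more at 20 µM, relative to plate controls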
Target sequence (P34949 whole entry, looked up): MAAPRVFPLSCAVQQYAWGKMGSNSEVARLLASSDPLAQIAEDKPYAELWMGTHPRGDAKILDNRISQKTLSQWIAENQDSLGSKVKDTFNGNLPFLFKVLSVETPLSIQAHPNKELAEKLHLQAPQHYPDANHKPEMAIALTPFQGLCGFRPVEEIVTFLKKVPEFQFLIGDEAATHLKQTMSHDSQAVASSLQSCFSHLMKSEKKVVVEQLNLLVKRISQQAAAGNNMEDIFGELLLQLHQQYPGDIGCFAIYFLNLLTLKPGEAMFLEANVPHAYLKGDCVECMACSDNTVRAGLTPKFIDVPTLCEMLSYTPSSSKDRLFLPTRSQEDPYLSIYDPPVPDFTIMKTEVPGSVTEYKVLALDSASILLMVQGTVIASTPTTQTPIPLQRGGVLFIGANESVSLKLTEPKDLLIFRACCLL
PTEN del growth = PTEN-deleted cell growth suppression. HCT116 PTEN-null viability, CellTiter-Glo, 60 h; hits give low values. viability, % at 10 µM. 140,000 tested, 1.2% active. AID 827;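 active means viability at or below a set limit, 4 SD under the median of all tested compounds, cut at about 3.7% in these data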;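 further: PTEN knockout HCT116 line with beta catenin targeted HCT116 as companion control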
HCT116 bCat-KO = beta-catenin-lacking colon tumor cell growth suppression | HCT116 beta-catenin knockout viability, CellTiter-Glo, 60 h; hits give low values | viability, % at 10 µM | 140,000 tested, 1.5% active | AID 818;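 active means viability at or under a set limit, the compound median less 4 SD, cut at about 6% in these data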;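 further: 0% = Hyamine 1622 control at 20 µM and 100% = untreated cell control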
PMI act satM6P = PMI (human) activation, high substrate. P34949. coupled PMI enzyme assay, resazurin fluorescence, 20 min; hits give high values; 1 = untreated enzyme, 0 = substrate-free blank. activation factor at 20 µM. 190,000 tested, 0.34% active;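 active means activation factor of 2 or more at 20 µM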
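Test system: human phosphomannose isomerase with PGI, G6PDH, diaphorase coupling enzymes; amount: 15 ng/mL PMI; incubation: enzyme reaction with compound 20 min at room temperature; technique: resorufin fluorescence (Ex 544/Em 590 nm) from resazurin via diaphorase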
L major viab = Leishmania major promastigote growth inhibition; inhibition, % at 10 µM; 200,000 tested, 9% active; AID 1063; Leishmania major promastigotes, resazurin fluorescence viability; in the data active means inhibition above about 50%;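 further: promastigotes grown with compound for 44 hours at 28 °C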
An asterisk follows results filed as active.

How did O=C(Nc1cccc2ccccc12)OCc1cncs1 do in these assays?
PMI activator: 1; PMI act satM6P: 1; L major viab: 2

Results for COc1cccc(NC(=O)N(CCCN2CCOCC2)C(C)c2cc3ccccc3o2)c1 (stereo unspecified) ?
PMI activator: 1; PTEN del growth: 65; HCT116 bCat-KO: 69; PMI act satM6P: 1; L major viab: 99*

How did CCS(=O)(=O)c1nc(S(=O)(=O)c2ccc(C)cc2)c(NCCCN(C)C)s1 do in these assays?
PMI activator: 1.1; PMI act satM6P: 1.1; L major viab: 48

How did COc1ccc2cc3cc(C(=O)NCC4COc5ccccc5O4)oc3nc2c1 (stereo unspecified) do in these assays?
PMI activator: 1.1; PTEN del growth: 89; HCT116 bCat-KO: 104; PMI act satM6P: 1; L major viab: -3

What do the screens show for `COc1ccc(NC(=O)CSc2nc3ccccc3c(=O)n2CCCN2CCCCC2)c(OC)c1`?
PMI activator: 1; PTEN del growth: 3.1*; HCT116 bCat-KO: 2.6*; PMI act satM6P: 1; L major viab: 100*

What do the screens show for `CCCCn1c(=N)n(CCOc2ccc(C)cc2)c2ccccc21`?
PMI activator: 1.1; PTEN del growth: 1.9*; HCT116 bCat-KO: 1.9*; PMI act satM6P: 1.1; L major viab: 97*

What do the screens show for `Cn1c(=N)n(CC(=O)c2ccc(Br)s2)c2ccccc21`?
PMI activator: 1.1; PTEN del growth: 29; HCT116 bCat-KO: 56; PMI act satM6P: 1.1; L major viab: 84*

Results for CCCCCC1(C)NC(=S)N(c2ccccc2)N1 (stereo unspecified) ?
PMI activator: 2*; PMI act satM6P: 3.1*; L major viab: 53*

What do the screens show for `CCOC(=O)Nc1ccc(C)cc1Br`?
PMI activator: 1.1; PTEN del growth: 0.2*; HCT116 bCat-KO: 0.4*; PMI act satM6P: 1; L major viab: -2

How did COc1ccc(OC)c(/C=C/C(=O)OCC(=O)Nc2cccc(C(C)=O)c2)c1 do in these assays?
PMI activator: 1; PTEN del growth: 93; HCT116 bCat-KO: 96; PMI act satM6P: 1; L major viab: 66*

How did Cc1ccc2ncnc(Nc3cccc(C(=O)O)c3)c2c1 do in these assays?
PMI activator: 1.2; PMI act satM6P: 1.1; L major viab: 4

What do the screens show for `CCc1sc(C(=O)NC2CCN(C)CC2)cc1Br`?
PMI activator: 1; PTEN del growth: 95; HCT116 bCat-KO: 85; PMI act satM6P: 1; L major viab: 35

How did CC1C(C#N)=C(N)OC2=C1C(=O)CC(c1ccccc1)C2 (stereo unspecified) do in these assays?
PMI activator: 1; PMI act satM6P: 0.9; L major viab: 1

How did CC(=O)c1nn(-c2cccc(Br)c2)cc1C(=O)c1ccc2ccccc2c1 do in these assays?
PMI activator: 1; PTEN del growth: 4; HCT116 bCat-KO: 3.7*; PMI act satM6P: 1.1; L major viab: 3

Results for COc1ccc(N(CC(=O)NCc2ccccc2)C(=O)Cn2nnc(-c3ccccc3F)n2)cc1OC ?
PMI activator: 0.8; PMI act satM6P: 0.9; L major viab: -2

What do the screens show for `CCOc1ccc(NC(=NCc2ccc3c(c2)OCO3)SC2CC(=O)N(c3ccccc3)C2=O)cc1` (stereo unspecified)?
PMI activator: 1; PTEN del growth: 69; HCT116 bCat-KO: 70; PMI act satM6P: 1.1; L major viab: 0

How did COc1cccc(C(=O)NNC(=O)Cc2cccs2)c1 do in these assays?
PMI activator: 1; PMI act satM6P: 1; L major viab: -2

What do the screens show for `CCOc1ccccc1NC(=O)COC(=O)CSc1ccc(Cl)cc1`?
PMI activator: 0.9; PTEN del growth: 94; HCT116 bCat-KO: 103; PMI act satM6P: 0.9; L major viab: 57*

Results for Cc1noc(C)c1S(=O)(=O)N1CCN(Cc2ccc3c(c2)OCO3)CC1 ?
PMI activator: 0.9; PTEN del growth: 97; HCT116 bCat-KO: 89; PMI act satM6P: 0.9; L major viab: -1

What do the screens show for `O=C(CN1CCOCC1)NN=C1CCCCCCCCCCC1`?
PMI activator: 1; PTEN del growth: 93; HCT116 bCat-KO: 86; PMI act satM6P: 1; L major viab: 52*

Bioassay records: PubChem, several laboratories
